In ChEMBL document CHEMBL4118191, “Novel oxazolxanthone derivatives as a new type of α-glucosidase inhibitor: synthesis, activities, inhibitory modes and synergetic effect” (Bioorg Med Chem, 2018):
The source made the active and inactive calls. No cut-off for these calls is given here.

Legend:
[1] = Inhibition of Saccharomyces cerevisiae alpha-glucosidase using PNP glycoside as substrate preincubated for 30 mins followed by substrate addition measured after 60 secs by spectrophotometric method
Method in brief: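 Yeast α-glucosidase was pre-incubated with inhibitor for 30 min at 37 °C before substrate addition. The reaction ran 60 s at 37 °C and was read by absorbance at 400 nm. Five inhibitor concentrations were bracketed around a first-round IC50 estimate, each in triplicate, and mean values were taken.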

[2] = Solubility of the compound; type: physicochemical
Saccharomyces cerevisiae [3] = test: Competitive inhibition of Saccharomyces cerevisiae alpha-glucosidase at 50 to 60 uM using varying levels of PNP glycoside as substrate preincubated for 30 mins followed by substrate addition measured after 60 secs by Lineweaver-Burk plot analysis
Method in brief: (§1)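 Mode of inhibition came from Lineweaver–Burk double-reciprocal plots. At each fixed inhibitor concentration, yeast α-glucosidase activity was measured over varying PNP glycoside concentrations. Enzyme–inhibitor mixtures were in 50 mM phosphate buffer, pH 6.8, with 5% v/v DMSO, and were pre-incubated 30 min at 37 °C before substrate addition. The reaction ran 60 s at 37 °C and was read at 400 nm.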

[4] = Non-competitive inhibition of Saccharomyces cerevisiae alpha-glucosidase using varying levels of PNP glycoside as substrate preincubated for 30 mins followed by substrate addition measured after 60 secs by Lineweaver-Burk plot analysis; method in brief: as §1
Saccharomyces cerevisiae [5] = test: (§2) Synergistic inhibition of Saccharomyces cerevisiae alpha-glucosidase at 1:1 molar ratio of compound to 5-hydroxy-2-(4-methoxyphenyl)-6H-xantheno [4, 3-d] oxazol-6-one using PNP glycoside as substrate preincubated for 30 mins followed by substrate addition measured after 60 secs by spectrophotometric method relative to compound alone
Method in brief: (§3)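 Single-point inhibition of yeast α-glucosidase, tested individually and as a 1:1 molar mixture at a fixed total concentration of 2. Inhibitor and enzyme were pre-incubated 30 min at 37 °C, then substrate was added. The reaction ran 60 s at 37 °C with absorbance read at 400 nm. Percent inhibition is relative to control.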

Saccharomyces cerevisiae [6] = test: as §2, with “control” for “compound alone”; method in brief: as §3
Saccharomyces cerevisiae [7] = test: Inhibition of Saccharomyces cerevisiae alpha-glucosidase at 2 uM using PNP glycoside as substrate preincubated for 30 mins followed by substrate addition measured after 60 secs by spectrophotometric method relative to control; method in brief: as §3
Saccharomyces cerevisiae [8] = test: Ratio of IC50 for synergistic inhibition of Saccharomyces cerevisiae alpha-glucosidase assessed as 5-hydroxy-2-(4-methoxyphenyl)-6H-xantheno [4, 3-d] oxazol-6-one IC50 to IC50 for Saccharomyces cerevisiae alpha-glucosidase
Method in brief: (§4)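 Yeast α-glucosidase IC50 was determined for the two-inhibitor mixture at a 4:6 molar ratio and for each inhibitor alone. Pre-incubation was 30 min at 37 °C, followed by a 60 s reaction at 37 °C read at 400 nm. Five concentrations were run in triplicate and means taken. Ratios compare single-compound IC50 with mixture IC50.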

Saccharomyces cerevisiae [9] = test: as §2, with “5-methoxy-2-(4-methoxyphenyl)-6H-xantheno” for “5-hydroxy-2-(4-methoxyphenyl)-6H-xantheno”, “control” for “compound alone”; method in brief: as §3
[10] = as §2, with “4:6” for “1:1”, “5-methoxy-2-(4-methoxyphenyl)-6H-xantheno” for “5-hydroxy-2-(4-methoxyphenyl)-6H-xantheno”, “method” for “method relative to compound alone”; method in brief: as §4
Saccharomyces cerevisiae [11] = test: Ratio of compound alone IC50 to compound IC50 in presence of 5-methoxy-2-(4-methoxyphenyl)-6H-xantheno [4, 3-d] oxazol-6-one for Saccharomyces cerevisiae alpha-glucosidase; method in brief: as §4
Saccharomyces cerevisiae [12] = test: as §2, with “5-methoxy-2-(4-methoxyphenyl)-6H-xantheno” for “5-hydroxy-2-(4-methoxyphenyl)-6H-xantheno”; method in brief: as §3

Row | SMILES | IC50 [1] | further results
1 | O=c1c2ccccc2oc2c1c(O)cc1oc(-c3ccc(C(F)(F)F)cc3)nc12 | 26.9 µM | 
2 | OC[C@H]1NC[C@H](O)[C@@H](O)[C@@H]1O [DUVOGLUSTAT] | 60.3 µM | 
3 | O=c1c2ccccc2oc2c1c(O)cc1oc(-c3ccccc3F)nc12 | 8.4 µM | 
4 | O=c1c2ccccc2oc2c1c(O)cc1oc(-c3ccc(Br)cc3)nc12 | 11 µM | 
5 | COc1cc2oc(-c3ccc(Cl)cc3)nc2c2oc3ccccc3c(=O)c12 | 9.9 µM | solubility [2]: Soluble
6 | O=c1c2ccccc2oc2c1c(O)cc1oc(-c3c(F)cc(F)cc3F)nc12 | 6.3 µM | Ki [4]: 6.8 µM
7 | Nc1c(O)cc(O)c2c(=O)c3ccccc3oc12 | 127 µM | 
8 | COc1ccc(-c2nc3c(cc(OC)c4c(=O)c5ccccc5oc43)o2)cc1 | 8.6 µM | fold change (FC) (Saccharomyces cerevisiae [5]): 2; inhibition (Saccharomyces cerevisiae [6]): 41.9%; inhibition (Saccharomyces cerevisiae [7]): 20.3%; Ratio IC50 (Saccharomyces cerevisiae [8]): 4; Ki [4]: 7.4 µM; solubility [2]: Soluble
9 | COc1ccc(-c2nc3c(cc(O)c4c(=O)c5ccccc5oc43)o2)cc1 | 7.1 µM | inhibition (Saccharomyces cerevisiae [9]): 41.9%; IC50 [10]: 1.9 µM; inhibition (Saccharomyces cerevisiae [7]): 21.7%; Ki [4]: 5.3 µM; Ratio IC50 (Saccharomyces cerevisiae [11]): 3.5; fold change (FC) (Saccharomyces cerevisiae [12]): 2
10 | O=c1c2ccccc2oc2c1c(O)cc1oc(C3CCCCC3)nc12 | 38.5 µM | 
11 | O=c1c2ccccc2oc2c1c(O)cc1oc(-c3ccc(Cl)cc3)nc12 | 8.8 µM | 

Further compounds by falling IC50 [1], results first:

Row | IC50 [1] | SMILES | further results
12 | 286 µM | O=c1c2ccccc2oc2c([N+](=O)[O-])c(O)cc(O)c12 | 
13 | 186 µM | O=c1c2ccccc2oc2cc(O)cc(O)c12 | 
14 | 64.4 µM | Cc1nc2c(cc(O)c3c(=O)c4ccccc4oc32)o1 | inhibition (Saccharomyces cerevisiae [3]): Active
15 | 24.5 µM | O=c1c2ccccc2oc2c1c(O)cc1oc(-c3ccc([N+](=O)[O-])cc3)nc12 | 
16 | 19.6 µM | COc1cc2oc(-c3ccccc3)nc2c2oc3ccccc3c(=O)c12 | solubility [2]: Soluble
17 | 19.1 µM | Cc1ccc(-c2nc3c(cc(O)c4c(=O)c5ccccc5oc43)o2)cc1 | 
18 | 18.3 µM | O=c1c2ccccc2oc2c1c(O)cc1oc(-c3ccccc3)nc12 | 
19 | 8.9 µM | O=c1c2ccccc2oc2c1c(O)cc1oc(-c3cccc(F)c3)nc12 | 
20 | 8.3 µM | Nc1ccc(-c2nc3c(cc(O)c4c(=O)c5ccccc5oc43)o2)cc1 | 
21 | 7.3 µM | O=c1c2ccccc2oc2c1c(O)cc1oc(-c3ccc(O)cc3)nc12 | 
22 | 6.7 µM | O=c1c2ccccc2oc2c1c(O)cc1oc(-c3ccc(F)cc3)nc12 | 
